Values joined by “and” are separate entries in the source; they are usually repeats but may differ in a detail not shown here. Equal values may be shown once. Read-outs that look alike come from different tables or passages of the source.
What was measured:
[1] = assay type: in vivo, human
Procedure, shortened: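 Same crossover dosing (saline or 600 mg inhibitor i.v. over 30 min, then 4 mg s.c. fasting). Plasma was sampled from 5 min to 36 h post-dose and stored at −25°C. Quantification used validated LC-MS/MS (LLOQ 1.00 ng/mL; linear 1.00–2,000 ng/mL). Noncompartmental analysis: AUC0–t by linear trapezoidal rule; AUC0–∞ adds Ct/λz; CL/F = Dose/AUC0–∞. Treatment effect given as geometric mean ratios with 90% CI.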

[2] = ref Idorsia Pharmaceuticals, data on file; cited from earlier work
[3] = Safety and tolerability evaluation of study treatments in healthy subjects; assay type: in vivo, human; details: for Number of AEs reported: 14 subjects
Procedure, shortened: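 Randomized, double-blind, two-period crossover in healthy adults with a 7–10 day washout. Each period gave 100 mL saline or 600 mg OATP inhibitor i.v. over 30 min, with bags and lines covered. This was followed by 4 mg test compound s.c. in the thigh under fasting. Monitoring throughout covered AEs, serious AEs, physical exam, vital signs, 12-lead ECG, body weight, clinical chemistry, hematology and coagulation.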

[4] = cited from earlier work
[5] = cited from earlier work; remark: listed apart in the source
[6] = system: OATP1B1; details: in vitro; ref Idorsia Pharmaceuticals, data on file; cited from earlier work
[7] = system: OATP1B3; details: in vitro; ref Idorsia Pharmaceuticals, data on file; cited from earlier work
[8] = cited from earlier work; remark: listed apart in the source
[9] = system: MRP2; details: in vitro; ref Idorsia Pharmaceuticals, data on file; cited from earlier work
[10] = system: platelet inhibition; details: single s.c. doses of 8 and 16 mg, postdose; cited from earlier work
[11] = system: OATP1B3; details: following a single 600 mg dose; cited from earlier work
[12] = system: OATP1B1; details: following a single 600 mg dose; cited from earlier work
[13] = system: OATP2B1; details: cited from earlier work
[14] = 600 mg rifampin i.v. before 4 mg selatogrel s.c.
[15] = Treatment A: placebo + 4 mg selatogrel s.c., n = 13
[16] = Treatment B: 600 mg rifampin i.v. + 4 mg selatogrel s.c., n = 13
[17] = treatment B (rifampin) / A (placebo), n = 13

**Q.** With CCCCOC(=O)N1CCN(C(=O)[C@H](CP(=O)(O)O)NC(=O)c2cc(N3CC[C@H](OC)C3)nc(-c3ccccc3)n2)CC1 [selatogrel, 4‐((R)‐2‐{[6‐((S)‐3‐Methoxypyrrolidin‐1‐yl)‐2‐phenylpyrimidine‐4‐carbonyl]amino}‐ 3‐phosphonopropionyl)piperazine‐1‐carboxylic Acid Butyl Ester] as the molecule, how does the “Decrease of CL/F with rifampin” value [1, 14] read?
**A.** Its value is ~ 30%.

**Q.** What about the “Decrease of Vd/F with rifampin” value [1, 14] of the same molecule?
**A.** Its value is ~ 30%.

**Q.** And the “Increase of AUC0–t with rifampin compared with placebo” value [1, 14]?
**A.** Its value is 44%.

**Q.** And the “Increase of AUC0–∞ with rifampin compared with placebo” value [1, 14]?
**A.** Its value is 43% and ~40%.

**Q.** And the “Increase of Cmax with rifampin compared with placebo” value [1, 14]?
**A.** The value was 19% and ~ 20%.

**Q.** What about the “AUC0–t, geometric mean” value [1, 15] of the same molecule?
**A.** The value was 273.7 ng·h/mL.

**Q.** And the “AUC0–∞, geometric mean” value [1, 15]?
**A.** The value was 279.8 ng·h/mL.

**Q.** What about the “CL/F, geometric mean” value [1, 15] of the same molecule?
**A.** Its value is 14.3 L/h.

**Q.** And the “AUC0–t, geometric mean” value [1, 16]?
**A.** Its value is 392.6 ng·h/mL.

**Q.** And the “AUC0–∞, geometric mean” value [1, 16]?
**A.** Its value is 398.7 ng·h/mL.

**Q.** And the “CL/F, geometric mean” value [1, 16]?
**A.** The value was 10.0 L/h.

**Q.** What about the “AUC0–t, geometric mean ratio B/A” value [1, 17] of the same molecule?
**A.** The value was 1.44.

**Q.** What about the “AUC0–∞, geometric mean ratio B/A” value [1, 17] of the same molecule?
**A.** Its value is 1.43.

**Q.** What about the “CL/F, geometric mean ratio B/A” value [1, 17] of the same molecule?
**A.** Its value is 0.70.

**Q.** And the “Cmax, geometric mean ratio B/A” value [1, 17]?
**A.** The value was 1.19.

**Q.** And the “Vd/F, geometric mean ratio B/A” value [1, 17]?
**A.** The value was 0.68.

**Q.** And the “t 1/2, geometric mean ratio B/A” value [1, 17]?
**A.** Its value is 0.97.

**Q.** And the transcellular permeability [2]?
**A.** Its transcellular permeability is 0.2 10^−6 cm/seconds.

**Q.** And the “Intensity of AEs” value ([3]; both treatment periods)?
**A.** Its value is “mild”.

**Q.** And the “Serious adverse events or AEs leading to discontinuation” value ([3]; both treatment periods)?
**A.** The value was “No serious adverse events or AEs leading to study discontinuation”.

**Q.** What about the “Overall safety and tolerability” value ([3]; selatogrel 4 mg s.c. after rifampin or matching placebo) of the same molecule?
**A.** The value was “safe and well‐tolerated”.

**Q.** And the “Number of AEs reported” value ([3]; selatogrel 4 mg s.c. with 600 mg rifampin i.v. (treatment B))?
**A.** The value was 17.

**Q.** What about the “Number of AEs reported” value ([3]; selatogrel 4 mg s.c. with placebo (treatment A)) of the same molecule?
**A.** Its value is 8.

**Q.** And the “Number of AEs considered related to study treatment” value ([3]; treatment period A (placebo + selatogrel))?
**A.** The value was 1.

**Q.** And the Exposure dose proportionality ([4]; dose range 1–32 mg)?
**A.** The Exposure dose proportionality was “dose‐proportional exposure”.

**Q.** And the “Safety and tolerability in single-ascending dose study” value ([4]; dose range 1–32 mg)?
**A.** Its value is “safe and well‐tolerated”.

**Q.** And the “Time of absorption after s.c. administration” value ([4]; s.c.)?
**A.** The value was 30 to 45 min.

**Q.** And the elimination half-life ([4]; s.c.)?
**A.** The elimination half-life was 2 to 9 h.

**Q.** What about the Route of elimination [5] of the same molecule?
**A.** The Route of elimination was “mainly eliminated unchanged via the biliary route”.

**Q.** What about the “Substrate of OATP1B1” value [6] of the same molecule?
**A.** Its value is “substrate”.

**Q.** What about the “Substrate of OATP1B3” value [7] of the same molecule?
**A.** The value was “substrate”.

**Q.** What about the Plasma protein binding [8] of the same molecule?
**A.** Its Plasma protein binding is “highly bound to plasma proteins”.

**Q.** And the “Substrate of MRP2” value [9]?
**A.** Its value is “substrate”.

**Q.** And the “Time to reversal of pharmacodynamic effect” value [10]?
**A.** Its value is at most 24 h.

**Q.** For CO[C@H]1/C=C/O[C@@]2(C)Oc3c(C)c(O)c4c(O)c(c(/C=N/N5CCN(C)CC5)c(O)c4c3C2=O)NC(=O)/C(C)=C\C=C\[C@H](C)[C@H](O)[C@@H](C)[C@@H](O)[C@@H](C)[C@H](OC(C)=O)[C@@H]1C [rifampin], which “Inhibition of OATP1B3” value [11] is on record?
**A.** Its value is “potent inhibitor”.

**Q.** And the “Inhibition of OATP1B1” value [12]?
**A.** The value was “potent inhibitor”.

**Q.** And the “Inhibition of OATP2B1” value [13]?
**A.** The value was “not a potent inhibitor”.

Reference: article PMC7485944 (Clinical and Translational Science, 2020)
